Active and inactive are the calls of the source.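 The calls were made as follows, unless noted: active = visual image review flags a hit and inhibition of aggregation exceeds 20%; inconclusive = visual hit but inhibition at or below 20%; inactive = no hit on visual image review.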 Where a SMILES comes first, the peptide text is derived from it. The star is where a group is joined. Boc = CC(C)(C)OC(=O)*
Tests used:
[1] = inhibitors of TNFa-induced NFkB p65 translocation, primary screen, imaging, HUVEC, MLSMR starter and 10KST1 sets (AID 438;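 active = inhibition above 20% together with a positive visual image hit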;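 also: compound added about 3h40 before a 20 min TNFalpha stimulation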;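 as to inhibition: signal is the nuclear over cytoplasmic p65 intensity ratio per well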); conditions: HUVEC TNFa-induced p65 nuclear translocation; cell count: measured here: nuclei count (cytotoxicity indicator), at 2.08 µM; inhibition: at 2 µM, stronger effect = higher value, 0% TNFa-plus-vehicle, 100% no-TNFa wells
[2] = inhibitors of mutant huntingtin aggregation, primary screen, imaging, exon1htt(103Q)mCFP cells, high-content imaging (AID 483); conditions: exon1htt(103Q)mCFP cell line, aggregate imaging, at 2 µM; inhibition of aggregation: stronger effect = higher value; nuclei count: measured here: cell count, toxicity;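 also: compound exposure lasted 3 days before fixation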;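 as to nuclei count: percent of the per-plate median nuclei count of sample wells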
[3] = inhibitors of E-selectin induction by TNFa, primary screen, imaging, HUVEC, immunofluorescence, MLSMR starter and 10KST1 sets (AID 487;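 active = visually confirmed hit in the image check and inhibition above 20%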;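 as to inhibition: signal is fraction of cell area covered by stained E-selectin grains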;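 as to nuclei count: 100% = median nuclei count of all wells on the same plate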); conditions: HUVEC TNFalpha-induced E-selectin immunofluorescence imaging, at 2 µM; inhibition: stronger effect = higher value; nuclei count: measured here: cell number, toxicity
[4] = target: Voltage-gated potassium channel subunit beta-2 (Rattus norvegicus) (UniProt P62483); test: KvBeta enzyme negative modulators, primary screen, biochemical, NADPH fluorescence (AID 622;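 active = fluorescence slope higher than the sample average by over 3 SD, cut at about -0.22 in these data, passing the limit was not always enough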;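 also: slope of raw intensity against log time taken from 70 to 1610 s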); conditions: recombinant KvBeta, 4-cyanobenzaldehyde reduction, at 10 µM, stronger effect = higher value
[5] = target: Voltage-gated potassium channel subunit beta-2 (Rattus norvegicus) (UniProt P62483); test: KvBeta positive modulators, primary screen, biochemical, NADPH fluorescence (AID 623;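 active = NADPH fluorescence slope more negative than the mean of all samples by about 3 SD, 99.7% confidence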;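 also: fluorescence intensity change per second fitted from 20 to 320 s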); conditions: Recombinant KvBeta, NADPH fluorescence decrease slope, 10 min; at 10 µM; stronger effect = lower value
[6] = target: Muscarinic acetylcholine receptor M4 (Homo sapiens) (UniProt P08173); test: compounds altering M4/GIRK thallium flux, either direction, primary screen, M4 allosteric agonist project, cell-based, HEK293 M4/GIRK, BTC-AM (AID 625;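 active = fluorescence slope after compound addition differing from the mean of all tested samples at 99.7% confidence, mostly higher but some lower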;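 also: thallium influx through GIRK channels coupled to M4 in HEK293 cells with BTC-AM dye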); conditions: at 10 µM, actives lie on both sides
Summary of the method: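 assay system = HEK293 cells with M4 receptor and GIRK channels | medium = pH 7.3 thallium assay buffer | doses = 10 µM final, single point | timing = cells overnight at 37 °C, BTC-AM loading 1 h, reads 2 min total | signal = BTC-AM fluorescence, 1 Hz kinetic reads | read-out = post-addition slope, 15–24 s, of baseline-normalized fluorescence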

[7] = inhibitors of Sendai virus-induced IRF3 signaling, primary screen, TLR/RLR signaling modifier project, cell-based, Sendai virus stimulus, luciferase, 10K MLSCN set (AID 602276;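 active = inhibition at or above 50% at 10 µM; inactive = inhibition below 50%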;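 also: firefly luciferase from ISG56 promoter only with Renilla not read in this screen; 0% = Sendai virus plus DMSO and 100% = medium plus DMSO without virus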); conditions: HEK293 RL24 IRF3 luciferase reporter, at 10 µM, stronger effect = higher value
[8] = inhibitors of poly I:C-induced TLR3 signaling, primary screen, cell-based, poly I:C stimulus, luciferase, 10K MLSCN set (AID 602277;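 active = inhibition of the reporter signal at or above 50%; inactive = inhibition below 50%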); conditions: HEK293-TLR3 RL24 IRF3 luciferase reporter, at 10 µM, stronger effect = higher value

Sequence of Voltage-gated potassium channel subunit beta-2 (Rattus norvegicus) (P62483 whole entry, looked up): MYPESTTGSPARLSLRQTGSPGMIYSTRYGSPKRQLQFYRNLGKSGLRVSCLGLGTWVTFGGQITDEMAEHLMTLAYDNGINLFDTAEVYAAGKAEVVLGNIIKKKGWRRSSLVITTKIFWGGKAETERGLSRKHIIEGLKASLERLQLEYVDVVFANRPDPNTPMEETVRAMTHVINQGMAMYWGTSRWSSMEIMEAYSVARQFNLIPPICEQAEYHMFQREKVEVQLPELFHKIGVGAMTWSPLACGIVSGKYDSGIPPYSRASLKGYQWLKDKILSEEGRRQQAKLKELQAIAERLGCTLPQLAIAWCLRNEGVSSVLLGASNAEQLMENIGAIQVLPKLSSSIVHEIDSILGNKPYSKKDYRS
Sequence of Muscarinic acetylcholine receptor M4 (Homo sapiens) (P08173 whole entry, looked up): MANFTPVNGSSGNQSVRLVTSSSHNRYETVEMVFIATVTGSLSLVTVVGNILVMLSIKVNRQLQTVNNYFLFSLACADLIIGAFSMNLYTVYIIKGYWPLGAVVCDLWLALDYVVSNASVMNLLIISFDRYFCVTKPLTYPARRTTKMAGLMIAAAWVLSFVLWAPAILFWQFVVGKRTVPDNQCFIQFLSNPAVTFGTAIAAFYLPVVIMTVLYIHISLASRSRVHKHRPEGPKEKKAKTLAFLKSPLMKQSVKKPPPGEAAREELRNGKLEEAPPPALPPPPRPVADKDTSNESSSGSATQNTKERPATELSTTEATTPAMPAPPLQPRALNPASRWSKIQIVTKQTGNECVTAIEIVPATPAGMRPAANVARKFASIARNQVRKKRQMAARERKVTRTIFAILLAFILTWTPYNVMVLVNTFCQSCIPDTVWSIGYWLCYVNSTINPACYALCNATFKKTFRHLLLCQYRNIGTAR

SMILES | cell count [1] | inhibition [1] | inhibition of aggregation [2] | nuclei count [2] | inhibition [3] | nuclei count [3] | fluorescence slope [4] | NADPH fluorescence slope [5] | fluorescence slope [6] | inhibition [7] | inhibition [8]
COc1ccccc1NC(=O)N1c2ccc(F)cc2CCC1C (stereo not drawn) | 407 | -2.5% (inactive) | 2.1% (inactive) | 108% | -58.6% (inactive) | 111% | -0.567 (inactive) | -5e-06 (inactive) | 0.00635 (inactive) | 16.7% (inactive) | 24.1% (inactive)
O=C(c1ccccc1)c1ccc(N2CCOCC2)c(NC(=O)c2ccco2)c1 | 318 | -13% (inactive) | -8.7% (inactive) | 114% | -23.2% (inactive) | 119% | -0.421 (inactive) | 1e-05 (inactive) | 0.0062 (inactive) | 14.1% (inactive) | 17.3% (inactive)
O=C(CN1CCN(C(=O)c2ccccc2)CC1)Nc1ncc(Br)cc1Br | 622 | 7.6% (inactive) | -6.8% (inactive) | 95.9% | 2.6% (inactive) | 99.9% | -0.45 (inactive) | 3.1e-05 (inactive) | 0.00598 (inactive) | -7.57% (inactive) | 5.71% (inactive)
COC(=O)c1cc(Br)c(=O)n(CCN2CCOCC2)c1 | 563 | 5.4% (inactive) | 1.7% (inactive) | 96.1% | 5.8% (inactive) | 104% | -0.43 (inactive) | -6.4e-05 (inactive) | 0.00578 (inactive) | 13% (inactive) | 20.6% (inactive)
CCNC(=O)C1CC(=O)N(Cc2ccc3c(c2)OCO3)C(=Nc2ccc(OCC)cc2)S1 (stereo not drawn) | 577 | -3.7% (inactive) | 13.6% (inactive) | 108% | -3.2% (inactive) | 119% | -0.588 (inactive) | 1.7e-05 (inactive) | 0.00371 (inactive) | 17.9% (inactive) | 21.2% (inactive)
CCSc1nnc(NC(=O)c2cc(C)oc2C)s1 | 352 | -1.4% (inactive) | 5.7% (inactive) | 98.6% | 5.1% (inactive) | 56.1% | -0.451 (inactive) | -4.1e-07 (inactive) | 0.00476 (inactive) | -35.9% (inactive) | -83.6% (inactive)
CCOCCCNCC(=O)N1CCN(S(=O)(=O)c2ccc(C)cc2)CC1 | 642 | 19.3% (inactive) | -0.2% (inactive) | 94.5% | -61.6% (inactive) | 131% | -0.614 (inactive) | 1.2e-05 (inactive) | 0.00526 (inactive) | 7.31% (inactive) | 27.6% (inactive)
O=C(NCC1COCCO1)C1CCN(S(=O)(=O)c2ccccc2)CC1 (stereo not drawn) | 621 | -9.6% (inactive) | -7.6% (inactive) | 111% | -28.6% (inactive) | 112% | -0.557 (inactive) | 3.3e-05 (inactive) | 0.0061 (inactive) | 12% (inactive) | 0.992% (inactive)
CCCCCn1c(=O)[nH]c2cc(C(=O)NCCN3CCOCC3)ccc2c1=O | 355 | -1% (inactive) | 18% (inactive) | 104% | -15.3% (inactive) | 120% | -0.323 (inactive) | -3.7e-05 (inactive) | 0.00658 (inactive) | 5.81% (inactive) | 9.94% (inactive)
Cn1c(SC/C=C/c2ccccc2)nnc1-c1cnccn1 | 630 | 1.1% (inactive) | -4.5% (inactive) | 114% | 6.2% (inactive) | 95.1% | -0.572 (inactive) | 2.7e-05 (inactive) | 0.00503 (inactive) | -12.1% (inactive) | -35% (inactive)
O=C(OCc1nnc(-c2ccccc2)o1)c1ccc(S(=O)(=O)NCc2ccco2)cc1 | 722 | -8.9% (inactive) | -17.9% (inactive) | 89.7% | -51.8% (inactive) | 113% | -0.458 (inactive) | -0.000324 (inactive) | 0.00635 (inactive) | -7.1% (inactive) | 2.67% (inactive)
COc1ccc(C(=O)N(Cc2ccco2)C(C(=O)NC2CCCC2)c2ccc(O)cc2)cc1OC (stereo not drawn) | 653 | -2.4% (inactive) | -3.3% (inactive) | 104% | 14.6% (inactive) | 103% | -0.54 (inactive) | -4.9e-05 (inactive) | 0.00452 (inactive) | 10.7% (inactive) | 12.6% (inactive)
O=C(CN1CCOCC1)N1CCN(C(=O)CN2CCOCC2)CC1 | 557 | -51% (inactive) | -14% (inactive) | 120% | -63.9% (inactive) | 120% | -0.468 (inactive) | 9.6e-05 (inactive) | 0.00604 (inactive) | 12.4% (inactive) | 17.7% (inactive)
Cc1ccc(S(=O)(=O)N2CCOCC2)cc1C(=O)Nc1ccc(-c2cn3ccsc3n2)cc1 | 614 | -6.3% (inactive) | -3% (inactive) | 113% | -29.6% (inactive) | 122% | -0.462 (inactive) | -8.9e-06 (inactive) | 0.00613 (inactive) | -3.48% (inactive) | -16.4% (inactive)
COc1ccccc1S(=O)(=O)n1cc(Cc2ccccc2)c(N)n1 | 341 | -21.8% (inactive) | 0.9% (inactive) | 89% | -28.1% (inactive) | 114% | -0.493 (inactive) | -1.1e-05 (inactive) | 0.0055 (inactive) | 3.66% (inactive) | 31.1% (inactive)
CCc1ccc(NS(=O)(=O)c2cccs2)cc1 | 421 | 4.3% (inactive) | -18.3% (inactive) | 105% | -82% (inactive) | 109% | -0.634 (inactive) | 3e-06 (inactive) | 0.00357 (inactive) | -6.86% (inactive) | -9.13% (inactive)
O=c1c2c(nc3nc(CCc4ccccc4)[nH]n13)CCC2 | 344 | 6.7% (inactive) | -5.3% (inactive) | 97.5% | -59.4% (inactive) | 105% | -0.527 (inactive) | -1.7e-05 (inactive) | 0.00459 (inactive) | 16.2% (inactive) | 19.5% (inactive)
CC(=O)Nc1ccn(-c2ccccc2)n1 | 595 | 1.8% (inactive) | -0.5% (inactive) | 108% | -113% (inactive) | 136% | -0.584 (inactive) | -9.6e-06 (inactive) | 0.00818 (inactive) | -39.2% (inactive) | -34.3% (inactive)
Cc1ccc(S(=O)(=O)N(CC(=O)N2CCC(C(N)=O)CC2)c2cccc(C(F)(F)F)c2)cc1 | 327 | 1% (inactive) | -0.2% (inactive) | 112% | -15.7% (inactive) | 114% | -0.556 (inactive) | 5.5e-06 (inactive) | 0.00443 (inactive) | 25.2% (inactive) | 25.1% (inactive)
O=C(Nc1cccnc1)Nc1ccc2c(c1)OCO2 | 420 | 0.8% (inactive) | -14.9% (inactive) | 121% | 6% (inactive) | 51.1% | -0.418 (inactive) | 6.4e-06 (inactive) | 0.00717 (inactive) | -19.2% (inactive) | -53.4% (inactive)
CC(C)CC(NC(=O)OC(C)(C)C)C(=O)NC(C(=O)NC(C)C(N)=O)C(C)C (stereo not drawn) (Boc-Leu-Val-Ala-NH2; configuration not given here) | 342 | 4.6% (inactive) | 4.4% (inactive) | 116% | -20.6% (inactive) | 117% | -0.573 (inactive) | -1.3e-05 (inactive) | 0.00562 (inactive) | -9.68% (inactive) | 17.1% (inactive)
C=CCN1C(=O)/C(=C2/Sc3ccccc3N2C)SC1=Nc1c(C)n[nH]c1C | 401 | -0.2% (inactive) | -18.2% (inactive) | 103% | -70.1% (inactive) | 106% | -0.519 (inactive) | -2.3e-05 (inactive) | 0.00378 (inactive) | 12.6% (inactive) | 10.1% (inactive)
CCCn1nc(NS(=O)(=O)c2ccccc2)c2cc3ccccc3nc21 | 468 | -3.8% (inactive) | -8.5% (inactive) | 110% | 12% (inactive) | 102% | -0.598 (inactive) | 2.9e-05 (inactive) | 0.00512 (inactive) | 6.34% (inactive) | 14.1% (inactive)
COc1cccc(C(=O)Nc2cccc(C(=O)N3CCOCC3)c2)c1 | 354 | 1.6% (inactive) | 0.9% (inactive) | 76% | -121% (inactive) | 95% | -0.564 (inactive) | -3.3e-05 (inactive) | 0.00825 (inactive) | 3.67% (inactive) | 1.87% (inactive)
CC(C)CCNC(=O)NC(=O)CSc1nnc(-c2ccccc2Br)o1 | 538 | -16.6% (inactive) | 2% (inactive) | 104% | -32.9% (inactive) | 125% | -0.458 (inactive) | 2.9e-05 (inactive) | 0.0066 (inactive) | -3.6% (inactive) | 20.3% (inactive)
COc1cccc(Oc2ccc(N)cc2)c1 | 716 | -0.6% (inactive) | 20.3% (inactive) | 102% | -54.1% (inactive) | 97.5% | -0.44 (inactive) | -0.000235 (active) | 0.00432 (inactive) | -0.294% (inactive) | -6.53% (inactive)
CCCC(C)C(=O)Nc1ccc(C(N)=O)cc1 (stereo not drawn) | 668 | 0.5% (inactive) | 1% (inactive) | 110% | 22.4% (inactive) | 87% | -0.272 (inactive) | -3.2e-05 (inactive) | 0.00544 (inactive) | 11.2% (inactive) | 13.5% (inactive)
CCc1c(C)nc(N)n2c(SCC(=O)N3CCCc4ccccc43)nnc12 | 503 | 14.6% (inactive) | -13.3% (inactive) | 123% | -251% (inactive) | 147% | -0.454 (inactive) | -6.5e-05 (inactive) | 0.00455 (inactive) | 20.9% (inactive) | 31.4% (inactive)
